Laboratory results from ChEMBL document CHEMBL4610124, “Novel Thienopyrimidine Inhibitors of Leishmania N-Myristoyltransferase with On-Target Activity in Intracellular Amastigotes” (J Med Chem, 2020).
pEC50, pIC50: −log10 of the molar value.

Columns and labels:
[1] = Inhibition of Leishmania donovani NMT using p60 SRC(2 to […]) as substrate by CPM dye based fluorescence assay
[2] = target: T1, Glycylpeptide N-tetradecanoyltransferase 1 (Homo sapiens, UniProt P30419); type: ADME
T1 sequence (P30419 whole entry): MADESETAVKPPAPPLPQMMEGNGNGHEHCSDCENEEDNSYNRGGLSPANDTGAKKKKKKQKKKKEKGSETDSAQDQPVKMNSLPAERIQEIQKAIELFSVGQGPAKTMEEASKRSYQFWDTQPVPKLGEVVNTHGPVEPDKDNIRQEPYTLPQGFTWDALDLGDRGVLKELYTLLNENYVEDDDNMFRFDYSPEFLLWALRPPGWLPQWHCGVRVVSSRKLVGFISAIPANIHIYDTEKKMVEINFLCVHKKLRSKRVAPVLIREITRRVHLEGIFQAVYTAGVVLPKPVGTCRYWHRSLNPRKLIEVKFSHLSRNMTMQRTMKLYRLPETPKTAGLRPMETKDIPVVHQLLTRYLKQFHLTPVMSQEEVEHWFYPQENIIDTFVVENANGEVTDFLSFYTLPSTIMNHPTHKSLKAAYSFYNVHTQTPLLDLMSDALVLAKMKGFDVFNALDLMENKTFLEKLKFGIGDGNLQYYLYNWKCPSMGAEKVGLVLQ

[3] = test system: human NMT1 versus Leishmania donovani NMT; experiment: Selectivity ratio of IC50 for human NMT1 to IC50 for Leishmania donovani NMT; type: toxicity; settings: read-out: Ratio IC50
Method in brief: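 Ratio of IC₅₀ for HsNMT1 to IC₅₀ for LdNMT. Both were measured in a fluorogenic CPM assay, in which coenzyme A released by acyl transfer is detected with the thiol-reactive dye CPM.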

[4] = Inhibition of Leishmania major NMT using p60 SRC(2 to […]) as substrate by CPM dye based fluorescence assay
Leishmania donovani [5] = experiment: Antileishmanial activity against Leishmania donovani MHOM/ET/67/HU3 intracellular amastigotes measured after 72 hrs by alamar blue dye based fluorescence assay; type: functional, organism-based; settings: MHOM/ET/67/HU3, 72 h
Method in brief: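 Ex vivo L. donovani LV9 amastigotes, kept by serial passage in Rag-2−/− mice, isolated from infected spleens by homogenization and saponin lysis. Plated at 4 × 10⁵ per well in RPMI with 20% heat-inactivated FCS, adenine, 20 mM MES (pH 5.5), hemin, biopterin and biotin.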

Leishmania donovani [6] = experiment: Effect on total NMT expression in Leishmania donovani MHOM/ET/67/HU3 intracellular amastigotes after 12 hrs in presence of YnMyr by Western blot analysis; type: ADME, organism-based
Method in brief: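 Amastigotes from spleens of Rag-2−/− mice, isolated by saponin lysis, seeded at 7.5 × 10⁷/mL in RPMI/10% FCS with inhibitor for 1 h at 37 °C. Then resuspended in fresh medium with inhibitor plus YnMyr (50 μM final) for 12 h. Lysates were click-labelled and run on SDS-PAGE, then immunoblotted with anti-LdNMT antibody.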

Row | pIC50 [1] | pIC50 [4] | SMILES | pIC50 [2] | selectivity ratio [3] | pEC50 (Leishmania donovani [5]) | Activity (Leishmania donovani [6])
1 | < 4.00 |  | CN(C)CCCN(C)c1ncc2sccc2n1 |  |  |  | 
2 |  |  | CCN(C)c1nc(N(C)C2CCNCC2)nc2ccc(S(=O)(=O)Nc3c(C)nn(C)c3C)cc12 | 5.77 | 5.2 |  | 
3 | 6.64 |  | CCN(C)c1nc(N(C)CCCN(C)C)nc2ccc(S(=O)(=O)Nc3c(C)nn(C)c3C)cc12 | 5.96 | 4.6 |  | 
4 | < 4.00 |  | CN(CCCN(C)c1nc(N(C)CCC#N)c2sccc2n1)Cc1ccccc1 |  |  |  | 
5 | < 4.00 |  | CN(CCCO)c1nc(N(C)CCC#N)c2sccc2n1 |  |  |  | 
6 | 6.46 |  | CN(C)CCCN(C)c1nc(N(C)CCC#N)c2cc(Br)ccc2n1 |  |  | 4.77 | 
7 | < 4.00 |  | CN(CCC#N)c1nc(N(C)C2CCOCC2)nc2ccsc12 |  |  |  | 
8 | 6.44 | 6.80 | CN(C)CCCN(C)c1nc(N(C)CCC#N)c2sc(C(C)(C)C)cc2n1 |  |  | 4.43 | 
9 | 5.24 | 5.31 | CN(CCC#N)c1nc(N(C)C2CCNC2)nc2ccccc12 (centres undefined) |  |  |  | 
10 | 4.64 |  | COCCN(C)c1nc(N2CCN(C)CC2)nc2ccsc12 |  |  |  | 
11 | 4.66 | 4.44 | CN(C)CCCN(C)c1nc(N(C)CCO)c2sccc2n1 |  |  |  | 
12 | 5.74 |  | COc1ccc2nc(N(C)CCCN(C)C)nc(N(C)CCC#N)c2c1 | < 4.00 | > 56 |  | 
13 |  | 4.72 | CN(C)CCCN(C)c1nc(N2CCC[C@H]2CO)c2sccc2n1 |  |  | < 4.30 | 
14 |  |  | CN1CCC(N(C)c2nc(N(C)CCC#N)c3sc(C(C)(C)C)cc3n2)C1 (centres undefined) |  |  |  | Non-Toxic
15 | < 4.00 |  | CC(C)CN(C)CCCN(C)c1nc(N(C)CCC#N)c2sccc2n1 |  |  |  | 
16 | 5.11 |  | CN(CCC#N)c1nc(N(C)C2CCN(Cc3ccccc3)C2)nc2cc(C(C)(C)C)sc12 (centres undefined) |  |  |  | 
17 | 5.26 |  | CN1CCC(N(C)c2nc(N(C)CCC#N)c3cc(Br)ccc3n2)C1 (centres undefined) | < 4.00 | > 18 |  | 
18 | 6.17 |  | Cc1ccccc1-c1ccc2nc(N(C)CCCN(C)C)nc(N(C)CCC#N)c2c1 | < 4.00 | > 150 |  | 
19 | 5.26 |  | CN(CCC#N)c1nc(N(C)C2CCNC2)nc2cc(C(C)(C)C)sc12 (centres undefined) | < 4.00 | > 18 | 4.68 | 

Row | pIC50 [1] | pIC50 [4] | SMILES | pIC50 [2] | selectivity ratio [3] | pEC50 (Leishmania donovani [5]) | Activity (Leishmania donovani [6])
20 | < 4.00 |  | CN(C)CCCN(C)c1nccc(N(C)CCC#N)n1 | < 4.00 |  |  | 
21 | 4.36 |  | COCCN(C)c1nc(N(C)CCCN(C)C)nc2ccsc12 |  |  |  | 
22 | < 4.00 |  | CN(CCC#N)c1nc(N(C)C2CCN(Cc3ccccc3)C2)nc2ccsc12 (centres undefined) |  |  |  | 
23 |  | 4.89 | CN(C)CCCN(C)c1nc(N(C)CCC(N)=O)c2sccc2n1 |  |  | < 4.30 | 
24 | 5.62 |  | CN(C)CCCN(C)c1nc(N(C)CCC#N)c2cccnc2n1 | < 4.00 | > 42 |  | 
25 | 6.41 |  | CN(C)CCCN(C)c1nc(N(C)CCC#N)c2cc(-c3ccccc3)ccc2n1 | < 4.00 | > 260 |  | 
26 | < 4.00 |  | CN(C)CCCN(C)c1nc(N(C)CCC#N)c2c(ncn2C)n1 | < 4.00 |  |  | 
27 | 5.18 |  | COc1ccc(-c2ccc3nc(N(C)CCCN(C)C)nc(N(C)CCC#N)c3c2)c(C)c1 | < 4.00 | > 15 |  | 
28 | 5.02 |  | CN1CCC(N(C)c2nc(N(C)CCC#N)c3ccccc3n2)C1 (centres undefined) |  |  | 5.18 | Non-Toxic
29 |  | 4.40 | CN(C)CCCN(C)c1nc(N(C)CCCO)c2sccc2n1 |  |  | < 4.30 | 
30 | 4.52 |  | CN1CCN(c2nc(N(C)CCC#N)c3sccc3n2)CC1 |  |  |  | 
31 | 4.55 |  | CN(CCC#N)c1nc(N2CCNCC2)nc2ccsc12 |  |  |  | 
32 |  | 5.68 | CN(C)CCCN(C)c1nc(N(C)CCC#N)c2ccccc2n1 |  |  | < 4.30 | 
33 | < 4.00 |  | CC(=O)N(C)CCN(C)c1nc(N(C)CCCN(C)C)nc2ccsc12 | < 4.00 |  |  | 
34 | 5.28 |  | CNCCCN(C)c1nc(N(C)CCC#N)c2sccc2n1 |  |  |  | 
35 | 4.27 |  | CN(C)CCCN(C)c1nc(N(C)CCC(=O)N(C)C)c2sccc2n1 |  |  |  | 
36 | 5.02 |  | COc1ccc2c(N(C)CCC#N)nc(N(C)CCCN(C)C)nc2c1 |  |  |  | 
37 | 6.23 to 6.82 | 5.57 | CN(C)CCCN(C)c1nc(N(C)CCC#N)c2sccc2n1 | < 4.00 | > 170 | < 4.30 | 
38 |  | 4.89 | CCN(C)c1nc(N(C)CCCN(C)C)nc2ccsc12 | < 4.00 | > 8 |  | 

Row | SMILES | pIC50 [1] | pIC50 [4] | pIC50 [2] | selectivity ratio [3] | pEC50 (Leishmania donovani [5]) | Activity (Leishmania donovani [6])
39 | CN(c1nc(N2CCC[C@H]2CC#N)c2sccc2n1)C1CCNCC1 | 6.68 |  | 5.80 | 7.8 |  | 
40 | CCN(C)c1nc(N(C)C2CCN(C)CC2)nc2ccsc12 |  | 6.14 | 5.10 |  | < 4.30 | 
41 | CN1CCC(N(C)c2nc(N(C)CCC#N)c3sccc3n2)CC1 | 6.47 | 6.70 | 5.24 |  |  | Non-Toxic
42 | CN1CCC(N(C)c2nc(N3CCC[C@H]3CC#N)c3sccc3n2)CC1 | 6.82 |  | < 4.00 | > 660 | 4.72 | 
43 | CC(C)CN1CCC(N(C)c2nc(N(C)CCC#N)c3sccc3n2)CC1 | 5.40 |  | < 4.00 | > 25 |  | 
44 | CN(CCC#N)c1nc(N(CCO)C2CCNCC2)nc2ccccc12 |  | 5.09 |  |  |  | 
45 | COC[C@@H]1CCCN1c1nc(N(C)C2CCNCC2)nc2ccsc12 | 5.37 |  | 5.30 | 1.2 |  | 
46 | CN(CCC#N)c1nc(N(C)C2CCNCC2)nc2ccsc12 | 6.30 |  | 4.96 | 22 | < 4.30 | 
47 | CCN1CCC(N(C)c2nc(N(C)CCC#N)c3ccccc3n2)CC1 | 6.01 | 6.02 |  |  | < 4.30 | 
48 | COC[C@@H]1CCCN1c1nc(N(C)C2CCN(C)CC2)nc2ccsc12 | 6.06 |  | < 4.00 | > 120 | 4.59 | 
49 | CN(CCC#N)c1nc(N(C)C2CCN(Cc3ccccc3)CC2)nc2ccsc12 | 4.57 |  |  |  |  | 
50 | CN1CCC(N(C)c2nc(N(C)CCC#N)c3cc(Br)ccc3n2)CC1 | 6.02 |  | < 4.00 | > 20 |  | 
51 | CN1CCC(N(C)c2nc(N(C)CCC#N)c3sc(C(C)(C)C)cc3n2)CC1 | 7.34 | 7.38 | 6.26 |  |  | 
52 | CN(CCC#N)c1nc(N(C)[C@H]2C[C@H]3CC[C@@H](C2)N3C)nc2ccccc12 | 4.80 | 4.89 | < 4.00 |  | < 4.30 | 
53 | CN(CCC#N)c1nc(N(C)C2CCNCC2)nc2ccccc12 |  | 5.96 | < 4.00 |  | < 4.30 | 
54 | COc1ccc2nc(N(C)C3CCN(C)CC3)nc(N(C)CCC#N)c2c1 | 6.30 |  | < 4.00 | > 200 |  | 
55 | CCN(C)c1nc(N(C)C2CCN(C)CC2)nc2ccc(S(=O)(=O)Nc3c(C)nn(C)c3C)cc12 | 6.70 |  | 5.64 | 11 |  | 
56 | CCN(C)c1nc(N(C)C2CCN(Cc3ccccc3)CC2)nc2ccsc12 | < 4.00 |  |  |  |  | 
